Values after ≈ are worked out from the molar mass of the structure shown.
Tested on: Mycobacterium tuberculosis
Experiment: Antimycobacterial activity against Mycobacterium tuberculosis H37Rv ATCC 27294 after 7 days by REMA assay
Assay type: functional
Conditions: H37Rv ATCC 27294, 168 h
Outline: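 MIC by resazurin microtiter assay. Bacteria suspended in sterile water with glass beads, vortexed, turbidity set to McFarland tube 1 (3.2 × 10^6 CFU/mL), then diluted 1:20 in Middlebrook 7H9. Compounds in DMSO, two-fold serial dilutions (100.0-3.2 µg/mL) in 7H9 with 10% OADC. Incubated 37 °C for 7 days, resazurin added, further 2 days at 37 °C. MIC read from colour change.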

Row | Structure (SMILES) | MIC
1 | CCCCCCCCCCCCCCCCCC(=O)NNC(=O)c1ccncc1 | 0.03 µg/mL (≈ 0.0743 µM)
2 | CCCCCCCC/C=C/CCCCCCCC(=O)NNC(=O)c1ccncc1 | 0.03 µg/mL (≈ 0.0747 µM)
3 | CCCCC/C=C\C/C=C\CCCCCCCC(=O)NNC(=O)c1ccncc1 | 0.125 µg/mL (≈ 0.313 µM)
4 | CCCCCCCC/C=C\CCCCCCCC(=O)O [OLEIC ACID] | 100 µg/mL (≈ 354 µM)
5 | CCCCCC[C@@H](O)C/C=C\CCCCCCCC(=O)NNC(=O)c1ccncc1 | 0.03 µg/mL (≈ 0.0718 µM)
6 | CC/C=C\C/C=C\C/C=C\CCCCCCCC(=O)NNC(=O)c1ccncc1 | 0.06 µg/mL (≈ 0.151 µM)
7 | NNC(=O)c1ccncc1 [ISONIAZID] | 0.06 µg/mL (≈ 0.438 µM)
8 | CCCCCCCC/C=C\CCCCCCCC(=O)NNC(=O)c1ccncc1 | 0.015 µg/mL (≈ 0.0374 µM)
9 | CCCCCCCCCCCCCCCC(=O)NNC(=O)c1ccncc1 | 0.015 µg/mL (≈ 0.0399 µM)
10 | CCCCCCCC/C=C\CCCCCCCC(=O)NN [OLEOHYDRAZIDE] | 50 µg/mL (≈ 169 µM)
11 | CO[C@H]1/C=C/O[C@@]2(C)Oc3c(C)c(O)c4c(O)c(c(/C=N/N5CCN(C)CC5)c(O)c4c3C2=O)NC(=O)/C(C)=C\C=C\[C@H](C)[C@H](O)[C@@H](C)[C@@H](O)[C@@H](C)[C@H](OC(C)=O)[C@@H]1C [RIFAMPIN] | 0.03 µg/mL (≈ 0.0365 µM)
